In brackets after ≈: the same amount, converted by molar mass. Activity calls are given as the source filed them. No cut-off for these calls is given here.
Key:
Mus musculus [1] = assay: Antiinflammatory activity in ICR mouse assessed as inhibition of carrageenan-induced neutrophil infiltration in paw at 10 mg/kg, ip administered 30 mins before carrageenan challenge; format: functional, organism-based; parameters: dose 10 mg/kg
Mus musculus [2] = assay: Antiinflammatory activity in ICR mouse assessed as inhibition of carrageenan-induced decrease in GPx activity in liver at 10 mg/kg, ip administered 30 mins before carrageenan challenge measured after 5 hrs; format: functional, organism-based; parameters: dose 10 mg/kg
How it was run: (§1)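 Liver catalase, SOD and GPx activities determined 5 h after intrapaw carrageenan in ICR mice given drug i.p. 30 min beforehand. Indomethacin 10 mg/kg as positive control.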

Mus musculus [3] = assay: Antiinflammatory activity in ICR mouse assessed as inhibition of carrageenan-induced TNFalpha level in paw serum at 10 mg/kg, ip administered 30 mins before carrageenan challenge measured after 5 hrs by ELISA; format: functional, organism-based; parameters: dose 10 mg/kg
How it was run: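 ICR mice (n = 6) dosed i.p. 30 min before intraplantar 1% carrageenan; blood collected at sacrifice and stored at −80 °C. Serum TNF-α quantified by commercial ELISA, reported in pg/mL from the standard-curve regression. Indomethacin 10 mg/kg as reference.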

Mus musculus [4] = assay: Antiinflammatory activity in ICR mouse assessed as inhibition of carrageenan-induced paw edema at 10 mg/kg, ip administered 30 mins before carrageenan challenge measured after 3 hrs by plethysmometer analysis; format: functional, organism-based; parameters: dose 10 mg/kg
How it was run: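 Male ICR mice (n = 6) received saline, indomethacin 10 mg/kg or drug i.p. 30 min before 50 μL of 1% carrageenan in the right hind paw. Paw volume was read by plethysmometer immediately and at 1−5 h. Swelling was expressed as the ratio of right paw volume after carrageenan to volume before.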

Mus musculus [5] = assay: Antiinflammatory activity in ICR mouse assessed as inhibition of carrageenan-induced iNOS protein expression in paw at 10 mg/kg, ip administered 30 mins before carrageenan challenge by Western blotting relative to control; format: functional; conditions: route intraperitoneal
How it was run: (§2)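 Male ICR mice (18−25 g, n = 6 per group) given drug or saline i.p. 30 min before 50 μL of 1% carrageenan into the right hind paw plantar side. Paw soft tissue was homogenized in CHAPS buffer with protease inhibitors. About 30 μg protein run on 10% SDS-PAGE, immunoblotted for iNOS or COX-2, ECL detection, normalized to β-actin. Indomethacin 10 mg/kg as positive control.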

Mus musculus [6] = assay: Antiinflammatory activity in ICR mouse assessed as inhibition of carrageenan-induced decrease in SOD activity in liver at 10 mg/kg, ip administered 30 mins before carrageenan challenge measured after 5 hrs; format: functional, organism-based; parameters: dose 10 mg/kg; how it was run: as §1
Mus musculus [7] = assay: Antiinflammatory activity in ICR mouse assessed as inhibition of carrageenan-induced malondialdehyde level in paw serum at 10 mg/kg, ip administered 30 mins before carrageenan challenge measured after 5 hrs by TRARS method; format: functional, organism-based; parameters: dose 10 mg/kg
How it was run: (§3)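 Carrageenan (1%, 50 μL intraplantar) given to ICR mice 30 min after i.p. dosing; right hind paws dissected at end and kept at −80 °C. Malondialdehyde measured by thiobarbituric acid reaction under acidic high-temperature conditions, red TBARS complex read at 532 nm.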

Mus musculus [8] = assay: Antiinflammatory activity in ICR mouse assessed as inhibition of carrageenan-induced decrease in CAT activity in liver at 10 mg/kg, ip administered 30 mins before carrageenan challenge measured after 5 hrs; format: functional, organism-based; parameters: dose 10 mg/kg; how it was run: as §1
Mus musculus [9] = assay: Antiinflammatory activity in ICR mouse assessed as inhibition of carrageenan-induced COX2 protein expression in paw at 10 mg/kg, ip administered 30 mins before carrageenan challenge by Western blotting relative to control; format: functional; conditions: route intraperitoneal; how it was run: as §2
RAW264.7 [10] = assay: Antiinflammatory activity in mouse RAW264.7 cells assessed as inhibition of LPS-induced nitric oxide production treated 1 hr before LPS challenge measured after 24 hrs by Griess method; format: functional, cell-based
How it was run: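 RAW264.7 cells preincubated 1 h with drug at 0, 1, 5 or 10 μg/mL, then co-treated with 100 ng/mL LPS at 37 °C for 24 h. Culture medium mixed 1:1 with Griess reagent (1% sulfanilamide, 0.1% naphthyl ethylenediamine, 5% phosphoric acid), 10 min at room temperature, absorbance 540 nm against a nitrite standard curve.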

Mus musculus [11] = assay: Antiinflammatory activity in ICR mouse assessed as inhibition of carrageenan-induced decrease in CAT activity in liver at 5 mg/kg, ip administered 30 mins before carrageenan challenge measured after 5 hrs; format: functional, organism-based; parameters: dose 5 mg/kg; how it was run: as §1
[12] = Cytotoxicity against human leukemia cells; format: functional, cell-based; conditions: Leukemia cell
Mus musculus [13] = assay: Antiinflammatory activity in ICR mouse assessed as inhibition of carrageenan-induced decrease in SOD activity in liver at 5 mg/kg, ip administered 30 mins before carrageenan challenge measured after 5 hrs; format: functional, organism-based; parameters: dose 5 mg/kg; how it was run: as §1
[14] = Cytotoxicity against human breast cancer cells; format: functional, cell-based; conditions: Cancer cell lines
RAW264.7 [15] = assay: Cytotoxicity against LPS-stimulated mouse RAW264.7 cells assessed as cell viability at 10 ug/ml treated 1 hr before LPS challenge measured after 24 hrs by MTT assay; format: cell-based; conditions: raw264.7, 24 h
How it was run: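 RAW264.7 cells (2 × 10^5/well) grown 1 day to near confluence, pretreated 1 h with drug (0−10 μg/mL), then co-stimulated with 100 ng/mL LPS for 24 h. After DPBS washes, cells got 0.5 mg/mL MTT for 2 h at 37 °C, then DMSO for 30 min, and absorbance was read at 570 nm.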

RAW264.7 [16] = assay: Antiinflammatory activity in mouse RAW264.7 cells assessed as inhibition of LPS-induced COX2 expression at 5 to 10 ug/ml by Western blotting; format: functional, cell-based
How it was run: (§4)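 RAW264.7 macrophages in DMEM with 10% FBS were pretreated 1 h with drug (0−10 μg/mL), then co-stimulated with 100 ng/mL LPS for 24 h. Lysates (ice-cold Triton lysis buffer, pH 7.9) were blotted for iNOS or COX-2, with about 30 μg protein per lane and ECL detection. Bands normalized to β-actin, expressed relative to the LPS-only group as 100%.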

Mus musculus [17] = assay: Antiinflammatory activity in ICR mouse assessed as inhibition of carrageenan-induced malondialdehyde level in paw at 10 mg/kg, ip administered 30 mins before carrageenan challenge by TRARS method; format: functional, organism-based; parameters: dose 10 mg/kg; how it was run: as §3
RAW264.7 [18] = assay: Antiinflammatory activity in mouse RAW264.7 cells assessed as inhibition of LPS-induced iNOS expression at 5 to 10 ug/ml by Western blotting; format: functional, cell-based; how it was run: as §4
Mus musculus [19] = assay: Antiinflammatory activity in ICR mouse assessed as inhibition of carrageenan-induced decrease in GPx activity in liver at 5 mg/kg, ip administered 30 mins before carrageenan challenge measured after 5 hrs; format: functional, organism-based; parameters: dose 5 mg/kg; how it was run: as §1
HCT-116 = assay: Cytotoxicity against human HCT116 cells; format: functional, cell-based
Mus musculus [20] = assay: Antiinflammatory activity in ICR mouse assessed as inhibition of carrageenan-induced TNFalpha level in paw serum at 5 to 10 mg/kg, ip administered 30 mins before carrageenan challenge measured after 5 hrs by ELISA
PBMC = assay: Cytotoxicity against human PBMC; format: cell-based
Mus musculus [21] = assay: Antiinflammatory activity in ICR mouse assessed as inhibition of carrageenan-induced nitric oxide level in paw serum at 1 to 10 mg/kg, ip administered 30 mins before carrageenan challenge measured after 5 hrs by Griess method; format: functional, organism-based
How it was run: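 Mice pretreated i.p. 30 min before intraplantar 1% carrageenan; samples taken 5 h after injection. Homogenates diluted fourfold in water, deproteinized with zinc sulfate to a final 15 mg/mL, centrifuged at 10000g for 5 min. Supernatant mixed 1:1 with Griess reagent, 10 min at room temperature, A540. Nitrite quantified against a sodium nitrite standard curve.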

Mus musculus [22] = assay: Antiinflammatory activity in ICR mouse assessed as inhibition of carrageenan-induced malondialdehyde level in paw serum at 1 mg/kg, ip administered 30 mins before carrageenan challenge measured after 5 hrs by TRARS method; format: functional, organism-based; parameters: dose 1 mg/kg; how it was run: as §3

In the case of `COc1ccc2c(c1)c(CC(=O)O)c(C)n2C(=O)c1ccc(Cl)cc1` [INDOMETHACIN], the inhibition (Mus musculus [1]) is reported as “Active”, the inhibition (Mus musculus [2]) is reported as “Active” and the inhibition (Mus musculus [3]) is reported as “Active”. The inhibition (Mus musculus [4]) was “Active”, the inhibition in vivo at 10 mg/kg (Mus musculus [5]) was 61.5% and the inhibition (Mus musculus [6]) was “Active”. The inhibition (Mus musculus [7]) was “Active”, the inhibition (Mus musculus [8]) was “Active” and the inhibition in vivo at 10 mg/kg (Mus musculus [9]) was 58.1%.
For `C=C[C@](C)(O)CC[C@@H]1[C@@]2(C)CCCC(C)(C)[C@@H]2CC[C@@]1(C)O` [SCLAREOL], the inhibition (RAW264.7 [10]) was “Dose-dependent effect”, the inhibition (Mus musculus [1]) was “Active” and the inhibition (Mus musculus [11]) was “Active”. The inhibition (Mus musculus [4]) was “Active”, the IC50 [12] was 6 µg/mL (≈ 19.4 µM) and the inhibition (Mus musculus [13]) was “Active”. The IC50 [14] was 7 µg/mL (≈ 22.7 µM), the inhibition in vivo at 10 mg/kg (Mus musculus [5]) was 69.6% and the Activity (RAW264.7 [15]) was “Non-toxic”. The inhibition (RAW264.7 [16]) was “Active”, the inhibition (Mus musculus [17]) was “Active” and the inhibition (RAW264.7 [18]) was “Active”. For the same compound, the inhibition (Mus musculus [19]) was “Active”, the IC50 (HCT-116) was 10.6 µg/mL (≈ 34.4 µM) and the inhibition (Mus musculus [20]) was “Active”. For the same compound, the inhibition in vivo at 10 mg/kg (Mus musculus [9]) was 70.3%, the IC50 (PBMC) was 10.7 µg/mL (≈ 34.7 µM) and the inhibition (Mus musculus [21]) was “Active”. The inhibition (Mus musculus [22]) was “Active”.

Reference: ChEMBL document CHEMBL1949575, “Sclareol exhibits anti-inflammatory activity in both lipopolysaccharide-stimulated macrophages and the λ-carrageenan-induced paw edema model” (J Nat Prod, 2012)
